# Measurements collected from several papers.
# Compare with care: the assays were run in different laboratories.
# Target: Phosphorylase b kinase gamma catalytic chain, skeletal muscle/heart isoform (PHKG1, Homo sapiens, UniProt Q16816)
Structure (SMILES),test,conditions,measurement,result
Cc1nn(C)cc1-c1nc2c(N3CCN(Cc4ccc(Cl)cc4)CC3)c(Cl)cnc2[nH]1,"binding, competition with immobilised ligand",1 µM,remaining binding,100%
Cn1cc(-c2cc(F)cc(N3CCn4c(cc5c4CCCC5)C3=O)c2CO)cc(Nc2ccc(N3CCN(C4COC4)CC3)cn2)c1=O,"enzyme activity, inhibitor",0.1 µM,inhibition,6%
COc1ncccc1-c1cnn2ccc(N3CCN(C(=O)OC(C)C)CC3)nc12,"binding, competition with immobilised ligand",1 µM,remaining binding,100%
CC(C)(C)c1cc(C=C(C#N)C#N)cc(Br)c1O,"enzyme activity, inhibitor",0.5 µM,remaining activity,96.7%
COc1cc(Nc2ncc(F)c(Nc3ccc4c(n3)NC(=O)C(C)(C)O4)n2)cc(OC)c1OC,binding,10 µM,inhibition,29%
N#CC1(c2ccccn2)CCN(Cc2cc(C(=O)O)c(=O)n3ccccc23)CC1,"cell-free assay, competition with immobilised ligand",1 µM,remaining binding,100%
Cn1cc(-c2cccc(N3CCc4c(sc5c4CC(C)(C)C5)C3=O)c2CO)cc(Nc2ccncn2)c1=O,"enzyme activity, inhibitor",1 µM,inhibition,6%
Cn1cncc1[C@@](O)(COc1ccc(C#N)cc1-c1ccc(OC(F)(F)F)cc1)c1ccc(C#N)cc1,"cell-free assay, competition with immobilised ligand",1 µM,remaining binding,95%
Nc1ncc(-c2nc(N3CCOCC3)nc(N3CCOCC3)n2)c(C(F)F)n1,"binding, competition with immobilised ligand",10 µM,remaining binding,94%
O=c1[nH]c2ccccc2n1C1CCN(Cc2ccc(-c3[nH]c4cc5ncnc5cc4nc3-c3ccccc3)cc2)CC1,cell-free assay,0.5 µM,remaining signal,106%
